Activity calls are given as the source filed them. No cut-off for these calls is given here.
Key:
[1] = molecular target: T1, Neuronal acetylcholine receptor subunit alpha-7 (Rattus norvegicus, UniProt Q05941); experiment: Displacement of [3H]methyllycaconitine from rat forebrain alpha7 nAChR
Procedure, shortened: (§1)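 Competition binding on rat forebrain P2 membranes (60–70 µg protein) with [3H]MLA across 6–9 test concentrations. Incubation 120 min at 22 °C; 1 µM MLA defined non-specific binding. Samples filtered on PEI-presoaked glass fibre, scintillation-counted; duplicate to quadruplicate, 2–10 independent experiments.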

[2] = molecular target: T2, Neuronal acetylcholine receptor; alpha4/beta2 (Rattus norvegicus, UniProt P09483+P12390); experiment: Displacement of [3H]-epibatidine from rat forebrain alpha4beta2 nAChR
Procedure, shortened: (§2)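 Rat forebrain P2 membranes (60 µg protein) in HSS buffer with 0.5 nM (±)-[3H]epibatidine and 6–9 test concentrations. Incubated 90 min at 22 °C; non-specific binding defined with 300 µM (−)-nicotine. Filtered through PEI-presoaked glass fibre filters and counted by liquid scintillation. Run in duplicate to quadruplicate, with 2–10 independent experiments.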

[3] = Binding affinity to (alpha1)2beta1gammadelta nAChR in Torpedo californica electroplax by radioligand displacement assay; set-up: species or system Tetronarce californica
Procedure, shortened: (§3)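 Torpedo californica electroplax membranes (60–70 µg) incubated with (±)-[3H]epibatidine and 6–9 test concentrations in HSS buffer, 90 min at 22 °C. 300 µM (−)-nicotine defined non-specific binding. PEI-presoaked glass fibre filtration, scintillation counting; duplicate to quadruplicate, 2–10 independent experiments.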

[4] = molecular target: T1, Neuronal acetylcholine receptor subunit alpha-7; experiment: Displacement of [3H]methyllycaconitine from alpha7 nAChR in Sprague-Dawley rat brain membrane fraction after 2 hrs by liquid scintillation counting analysis; type: cell membranes; procedure, shortened: as §1
[5] = molecular target: T3, Neuronal acetylcholine receptor; alpha4/beta2 (Homo sapiens, UniProt P17787+P43681); experiment: Displacement of [3H]nicotine from alpha4beta2 nAChR expressed in human SH-EP1 clonal cell membranes after 2 to 3 hrs by liquid scintillation counting analysis
[6] = molecular target: T2, Neuronal acetylcholine receptor; alpha4/beta2; experiment: Displacement of [3H]nicotine from alpha4beta2 nAChR in Sprague-Dawley rat brain membrane fraction after 2 to 3 hrs by liquid scintillation counting analysis; type: cell membranes
[7] = molecular target: T1, Neuronal acetylcholine receptor subunit alpha-7; experiment: Displacement of [3H]methyllycaconitine from alpha7 nAChR in Sprague-Dawley rat forebrain P2 fraction after 90 mins by liquid scintillation counting analysis
[8] = Displacement of [3H]epibatidine from alpha3beta4 nAChR in calf adrenal membranes fraction after 90 mins by liquid scintillation counting analysis; type: cell membranes, Bos taurus
Procedure, shortened: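 Calf adrenal membranes (60–70 µg) in HSS buffer with 0.5 nM (±)-[3H]epibatidine, 6–9 test concentrations, 90 min at 22 °C. Non-specific binding with 300 µM (−)-nicotine. PEI-presoaked glass fibre filtration, liquid scintillation read-out; duplicate to quadruplicate, 2–10 independent experiments.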

[9] = molecular target: T2, Neuronal acetylcholine receptor; alpha4/beta2; experiment: Displacement of [3H]epibatidine from alpha4beta2 nAChR in Sprague-Dawley rat forebrain P2 fraction after 90 mins by liquid scintillation counting analysis; procedure, shortened: as §2
[10] = molecular target: T4, Neuronal acetylcholine receptor; alpha3/beta4 (Homo sapiens) (UniProt P30926+P32297); experiment: Agonist activity at human alpha3beta4 nAChR expressed in Xenopus laevis oocytes at 10 uM incubated for 8 secs followed by compound washout for 241 secs by Two-electrode voltage clamp assay; type: cell-based
Procedure, shortened: (§4)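 Stage V oocytes, defolliculated with collagenase, injected with 5–20 ng subunit cRNA and recorded 1–7 days later. Two-electrode clamp at −60 mV in Ringer's with 1 µM atropine, pH 7.2. Perfusion 2 ml/min for α7, 4 ml/min for the others. Test applications were bracketed by ACh controls (30 µM α1β1εδ, 60 µM α7, 100 µM α3β4, 30 µM α4β2).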

[11] = molecular target: Neuronal acetylcholine receptor subunit alpha-7 (Homo sapiens) (UniProt P36544); experiment: Agonist activity at human alpha7 nAChR expressed in Xenopus laevis oocytes at 10 uM incubated for 12 secs followed by compound washout for 181 secs by Two-electrode voltage clamp assay; type: cell-based; procedure, shortened: as §4
[12] = Displacement of [3H]epibatidine from (alpha1)2beta1gammadelta nAChR in Torpedo californica electroplax after 90 mins by liquid scintillation counting analysis; set-up: species or system Tetronarce californica; procedure, shortened: as §3
[13] = molecular target: T4, Neuronal acetylcholine receptor; alpha3/beta4 (Homo sapiens); experiment: Agonist activity at human alpha3beta4 nAChR expressed in Xenopus laevis oocytes at 1 uM incubated for 8 secs followed by compound washout for 241 secs by Two-electrode voltage clamp assay; type: cell-based; procedure, shortened: as §4
[14] = molecular target: Neuronal acetylcholine receptor subunit alpha-7 (Homo sapiens) (UniProt P36544); experiment: Agonist activity at human alpha7 nAChR expressed in Xenopus laevis oocytes at 1 uM incubated for 12 secs followed by compound washout for 181 secs by Two-electrode voltage clamp assay; type: cell-based; procedure, shortened: as §4
[15] = molecular target: T5, Nicotinic acetylcholine receptor alpha1/beta1/epsilon/delta (Mus musculus) (UniProt P04756+P09690+P02716+P20782); experiment: Agonist activity at mouse alpha1beta1epsilondelta nAChR expressed in Xenopus laevis oocytes at 1 uM incubated for 8 secs followed by compound washout for 241 secs by Two-electrode voltage clamp assay; type: cell-based; procedure, shortened: as §4
[16] = molecular target: T3, Neuronal acetylcholine receptor; alpha4/beta2; experiment: Agonist activity at human alpha4beta2 nAChR expressed in Xenopus laevis oocytes at 1 uM incubated for 8 secs followed by compound washout for 241 secs by Two-electrode voltage clamp assay; type: cell-based; procedure, shortened: as §4
[17] = molecular target: T3, Neuronal acetylcholine receptor; alpha4/beta2; experiment: Agonist activity at human alpha4beta2 nAChR expressed in Xenopus laevis oocytes at 10 uM incubated for 8 secs followed by compound washout for 241 secs by Two-electrode voltage clamp assay; type: cell-based; procedure, shortened: as §4
[18] = molecular target: T5, Nicotinic acetylcholine receptor alpha1/beta1/epsilon/delta (Mus musculus); experiment: Agonist activity at mouse alpha1beta1epsilondelta nAChR expressed in Xenopus laevis oocytes at 10 uM incubated for 8 secs followed by compound washout for 241 secs by Two-electrode voltage clamp assay; type: cell-based; procedure, shortened: as §4
[19] = Binding affinity to (alpha1)2beta1gammadelta nAChR (unknown origin); set-up: species or system Homo sapiens
[20] = molecular target: T4, Neuronal acetylcholine receptor; alpha3/beta4 (Homo sapiens); experiment: Antagonist activity at human alpha3beta4 nAChR expressed in Xenopus laevis oocytes assessed as inhibition of acetylcholine-induced effect at 10 uM incubated for 8 secs followed by compound washout for 241 secs by Two-electrode voltage clamp assay; type: cell-based
Procedure, shortened: (§5)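 Oocytes injected with 50 nl of 5–20 ng subunit cRNA and recorded 1–7 days later. Two-electrode voltage clamp at −60 mV, with perfusion at 4 ml/min in Ringer's solution (pH 7.2, 1 µM atropine). Each recording ran two ACh controls, then compound co-applied with ACh, then a follow-up ACh control. Applications lasted 8 s with a 241 s washout. Control ACh was 100 µM for α3β4 and 30 µM for α4β2.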

[21] = molecular target: T3, Neuronal acetylcholine receptor; alpha4/beta2; experiment: Antagonist activity at human alpha4beta2 nAChR expressed in Xenopus laevis oocytes assessed as inhibition of acetylcholine-induced effect at 10 uM incubated for 8 secs followed by compound washout for 241 secs by Two-electrode voltage clamp assay; type: cell-based; procedure, shortened: as §5
[22] = molecular target: Neuronal acetylcholine receptor subunit alpha-7 (Homo sapiens) (UniProt P36544); experiment: Partial agonist activity at human alpha7 nAChR expressed in Xenopus laevis oocytes at 10 uM incubated for 12 secs followed by compound washout for 181 secs by Two-electrode voltage clamp assay; type: cell-based
Procedure, shortened: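 α7-expressing oocytes injected with 50 nl of 5–20 ng cRNA and recorded 1–7 days later. Clamped at −60 mV and perfused at 2 ml/min with Ringer's solution (pH 7.2, 1 µM atropine). Two 60 µM ACh control applications, then a compound application, then a follow-up ACh control. Applications lasted 12 s with a 181 s washout.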

[23] = molecular target: T4, Neuronal acetylcholine receptor; alpha3/beta4 (Homo sapiens); experiment: Partial agonist activity at human alpha3beta4 nAChR expressed in Xenopus laevis oocytes at 10 uM incubated for 8 secs followed by compound washout for 241 secs by Two-electrode voltage clamp assay; type: cell-based
Procedure, shortened: (§6)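 Oocytes injected with 50 nl of 5–20 ng subunit cRNA and recorded 1–7 days later. Two-electrode voltage clamp at −60 mV, with perfusion at 4 ml/min in Ringer's solution (pH 7.2, 1 µM atropine). Two initial ACh control applications, then a compound application, then a follow-up ACh control. Applications lasted 8 s with a 241 s washout. Control ACh was 100 µM for α3β4 and 30 µM for α4β2.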

[24] = molecular target: T3, Neuronal acetylcholine receptor; alpha4/beta2; experiment: Partial agonist activity at human alpha4beta2 nAChR expressed in Xenopus laevis oocytes at 10 uM incubated for 8 secs followed by compound washout for 241 secs by Two-electrode voltage clamp assay; type: cell-based; procedure, shortened: as §6
[25] = molecular target: Neuronal acetylcholine receptor subunit alpha-7 (Homo sapiens) (UniProt P36544); experiment: Antagonist activity at human alpha7 nAChR expressed in Xenopus laevis oocytes assessed as inhibition of acetylcholine-induced effect at 10 uM incubated for 12 secs followed by compound washout for 181 secs by Two-electrode voltage clamp assay; type: cell-based
Procedure, shortened: (§7)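 Oocytes clamped at −60 mV, perfused with Ringer's plus 1 µM atropine, pH 7.2. After two control ACh applications, the compound was co-applied with control ACh (60 µM for α7, 30 µM for α1β1εδ), followed by one further ACh control to gauge rundown. α7 used 2 ml/min perfusion; muscle subtype used 4 ml/min.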

[26] = molecular target: T5, Nicotinic acetylcholine receptor alpha1/beta1/epsilon/delta (Mus musculus); experiment: Antagonist activity at mouse alpha1beta1epsilondelta nAChR expressed in Xenopus laevis oocytes assessed as inhibition of acetylcholine-induced effect at 10 uM incubated for 8 secs followed by compound washout for 241 secs by Two-electrode voltage clamp assay; type: cell-based; procedure, shortened: as §7
[27] = Binding affinity to pig adrenal alpha3beta4 nAChR by radioligand displacement assay; set-up: species or system Sus scrofa

T3 sequence (P17787 whole entry): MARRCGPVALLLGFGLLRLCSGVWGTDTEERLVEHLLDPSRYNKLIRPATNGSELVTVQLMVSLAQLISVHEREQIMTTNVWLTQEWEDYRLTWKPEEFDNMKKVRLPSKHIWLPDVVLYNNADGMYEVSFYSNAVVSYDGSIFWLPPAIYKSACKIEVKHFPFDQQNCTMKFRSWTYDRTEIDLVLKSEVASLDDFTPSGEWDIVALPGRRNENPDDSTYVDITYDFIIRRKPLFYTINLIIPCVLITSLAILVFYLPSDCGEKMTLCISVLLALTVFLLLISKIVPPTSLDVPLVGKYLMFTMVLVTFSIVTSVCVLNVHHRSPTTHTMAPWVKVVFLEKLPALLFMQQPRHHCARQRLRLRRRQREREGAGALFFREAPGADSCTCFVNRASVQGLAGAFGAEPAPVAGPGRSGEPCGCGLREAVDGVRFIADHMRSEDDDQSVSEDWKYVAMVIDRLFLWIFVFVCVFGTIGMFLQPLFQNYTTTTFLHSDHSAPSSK
T3 sequence (P43681 whole entry): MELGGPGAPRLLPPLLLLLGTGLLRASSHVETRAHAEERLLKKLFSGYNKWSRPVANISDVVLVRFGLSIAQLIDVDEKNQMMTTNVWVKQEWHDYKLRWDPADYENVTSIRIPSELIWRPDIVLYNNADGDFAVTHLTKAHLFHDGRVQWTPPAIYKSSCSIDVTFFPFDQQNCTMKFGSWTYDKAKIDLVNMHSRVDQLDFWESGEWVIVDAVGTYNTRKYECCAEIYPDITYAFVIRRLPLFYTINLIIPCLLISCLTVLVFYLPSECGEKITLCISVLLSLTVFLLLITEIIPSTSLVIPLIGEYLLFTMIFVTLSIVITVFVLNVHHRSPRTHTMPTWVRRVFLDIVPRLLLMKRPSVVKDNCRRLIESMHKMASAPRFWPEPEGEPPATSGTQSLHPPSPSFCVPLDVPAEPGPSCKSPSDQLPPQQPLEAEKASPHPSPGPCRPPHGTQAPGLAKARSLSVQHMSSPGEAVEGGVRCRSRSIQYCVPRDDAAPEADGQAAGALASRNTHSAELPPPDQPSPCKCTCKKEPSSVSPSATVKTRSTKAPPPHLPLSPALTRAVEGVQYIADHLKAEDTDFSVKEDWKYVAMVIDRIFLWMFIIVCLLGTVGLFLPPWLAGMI
T2 sequence (P09483 whole entry): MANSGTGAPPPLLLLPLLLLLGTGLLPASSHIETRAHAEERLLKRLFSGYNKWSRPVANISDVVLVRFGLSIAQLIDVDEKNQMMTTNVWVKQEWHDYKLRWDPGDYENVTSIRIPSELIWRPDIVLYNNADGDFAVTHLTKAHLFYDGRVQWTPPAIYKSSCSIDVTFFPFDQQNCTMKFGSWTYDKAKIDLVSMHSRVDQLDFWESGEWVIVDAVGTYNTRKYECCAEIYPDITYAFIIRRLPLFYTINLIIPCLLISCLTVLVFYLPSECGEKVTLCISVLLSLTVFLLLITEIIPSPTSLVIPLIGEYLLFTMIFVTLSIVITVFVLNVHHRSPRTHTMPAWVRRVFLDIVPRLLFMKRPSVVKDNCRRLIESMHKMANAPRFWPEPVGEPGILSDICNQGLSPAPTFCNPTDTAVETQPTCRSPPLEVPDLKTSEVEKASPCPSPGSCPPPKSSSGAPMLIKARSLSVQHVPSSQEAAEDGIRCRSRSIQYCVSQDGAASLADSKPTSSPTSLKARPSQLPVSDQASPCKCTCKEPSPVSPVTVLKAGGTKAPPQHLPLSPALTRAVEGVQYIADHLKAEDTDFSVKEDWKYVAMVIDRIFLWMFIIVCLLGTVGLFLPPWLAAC
T2 sequence (P12390 whole entry): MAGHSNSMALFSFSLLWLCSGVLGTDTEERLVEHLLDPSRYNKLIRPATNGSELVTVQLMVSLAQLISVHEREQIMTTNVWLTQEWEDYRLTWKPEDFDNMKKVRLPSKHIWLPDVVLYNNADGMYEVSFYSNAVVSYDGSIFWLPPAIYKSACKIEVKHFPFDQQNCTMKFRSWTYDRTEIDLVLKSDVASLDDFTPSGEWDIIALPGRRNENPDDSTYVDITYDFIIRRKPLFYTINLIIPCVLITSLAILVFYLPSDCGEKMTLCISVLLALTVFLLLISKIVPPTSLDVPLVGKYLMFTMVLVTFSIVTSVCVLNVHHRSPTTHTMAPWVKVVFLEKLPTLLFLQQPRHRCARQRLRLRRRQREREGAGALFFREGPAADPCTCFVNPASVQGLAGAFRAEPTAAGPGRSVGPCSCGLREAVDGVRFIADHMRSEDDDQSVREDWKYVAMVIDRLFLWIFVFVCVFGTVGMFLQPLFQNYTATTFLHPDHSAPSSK
Neuronal acetylcholine receptor subunit alpha-7 (Homo sapiens), sequence (P36544 whole entry, the tested form may be a part): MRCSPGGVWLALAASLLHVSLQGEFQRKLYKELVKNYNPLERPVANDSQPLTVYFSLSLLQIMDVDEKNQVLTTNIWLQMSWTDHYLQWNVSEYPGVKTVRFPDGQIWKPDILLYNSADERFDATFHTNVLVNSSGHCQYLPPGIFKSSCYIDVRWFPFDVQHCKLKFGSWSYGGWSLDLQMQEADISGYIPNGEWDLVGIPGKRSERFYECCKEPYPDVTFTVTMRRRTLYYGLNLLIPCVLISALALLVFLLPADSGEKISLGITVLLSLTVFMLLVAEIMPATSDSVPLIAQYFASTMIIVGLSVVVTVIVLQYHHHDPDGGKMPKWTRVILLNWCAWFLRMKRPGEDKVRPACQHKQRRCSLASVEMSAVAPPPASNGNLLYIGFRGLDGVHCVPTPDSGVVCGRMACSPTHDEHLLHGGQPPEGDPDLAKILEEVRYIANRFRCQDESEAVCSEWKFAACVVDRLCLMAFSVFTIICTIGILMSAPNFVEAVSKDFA
T1 sequence (Q05941 whole entry): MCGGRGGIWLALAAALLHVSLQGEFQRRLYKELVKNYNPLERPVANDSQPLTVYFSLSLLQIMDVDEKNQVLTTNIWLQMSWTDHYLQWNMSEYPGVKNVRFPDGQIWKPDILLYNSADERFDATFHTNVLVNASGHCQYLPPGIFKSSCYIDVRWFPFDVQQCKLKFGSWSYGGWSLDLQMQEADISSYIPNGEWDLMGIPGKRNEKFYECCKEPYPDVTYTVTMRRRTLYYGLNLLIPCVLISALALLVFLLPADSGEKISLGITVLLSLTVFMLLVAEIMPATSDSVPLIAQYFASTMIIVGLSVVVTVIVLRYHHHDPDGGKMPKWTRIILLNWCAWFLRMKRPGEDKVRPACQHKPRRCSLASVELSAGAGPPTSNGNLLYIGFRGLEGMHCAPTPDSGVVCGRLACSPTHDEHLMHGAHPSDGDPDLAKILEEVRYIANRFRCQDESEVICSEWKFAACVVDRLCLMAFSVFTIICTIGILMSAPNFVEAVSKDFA

Row | SMILES | Ki [4] | Ki [5] | Ki [6] | Ki [7] | Ki [8] | Ki [9] | Activity [10] | Activity [11] | Ki [12] | other results
1 | O=c1c(-c2cccnc2)ccc2n1C[C@@H]1CNC[C@H]2C1 | – | – | – | – | – | – | – | – | – | Ki [1]: 1100 nM; Ki [2]: 0.91 nM; Ki [3]: > 5000 nM
2 | CC(C)C(=O)N1C[C@@H]2CNC[C@@H](C2)C1 | 645 nM | 44.4 nM | 102 nM | > 5000 nM | 828 nM | 50.3 nM | – | – | – | –
3 | CCC(=O)N1C[C@@H]2CNC[C@@H](C2)C1 | 795 nM | 10.4 nM | 12.2 nM | > 2000 nM | 329 nM | 4.5 nM | Active | Active | > 1000 nM | –
4 | C1NCC2CNCC1C2 | – | – | – | > 1000 nM | > 1000 nM | 600 nM | Active | Active | > 1000 nM | Activity [13]: Active; Activity [14]: Active; Activity [15]: Active; Activity [16]: Active
5 | CCCC(=O)N1C[C@@H]2CNC[C@@H](C2)C1 | 230 nM | 2.9 nM | 8.1 nM | > 1000 nM | 266 nM | 3.6 nM | Active | Active | > 5000 nM | Activity [17]: Active; Activity [18]: inactive
6 | O=C(C1CCCC1)N1C[C@@H]2CNC[C@@H](C2)C1 | 211 nM | 20.2 nM | 26.6 nM | – | – | 10.8 nM | inactive | Active | – | Activity [18]: inactive
7 | O=C1CCCC2[C@H]3CNC[C@H](C3)CN12 (stereo partly drawn) | – | – | – | – | – | – | – | – | – | Ki [19]: 19000 nM
8 | CC(=O)N1C[C@@H]2CNC[C@@H](C2)C1 | 3280 nM | 20.2 nM | 18.7 nM | 636 nM | 664 nM | 5.6 nM | Active | Active | – | Activity [18]: inactive
9 | O=C(c1ccc(-c2ccccc2)cc1)N1C[C@@H]2CNC[C@@H](C2)C1 | – | – | – | – | 1090 nM | 39.9 nM | – | – | – | Activity [20]: Active; Activity [21]: Active; Activity [22]: Active; Activity [23]: Active; Activity [24]: Active; Activity [25]: Active
10 | O=C(CC1CCCC1)N1C[C@@H]2CNC[C@@H](C2)C1 | – | – | – | – | – | 43.5 nM | inactive | – | – | Activity [26]: Active; Activity [25]: Active
11 | O=C(c1ccco1)N1C[C@@H]2CNC[C@@H](C2)C1 | 15000 nM | 9.9 nM | 31 nM | – | 2240 nM | 21.4 nM | – | – | > 10000 nM | –
12 | O=c1cccc2n1C[C@@H]1CNC[C@H]2C1 [CYTISINICLINE] | – | – | – | – | – | – | – | – | – | Ki [1]: 250 nM; Ki [27]: 19 nM; Ki [3]: 1300 nM
13 | CN1C[C@@H]2C[C@H](C1)C1CCCC(=O)N1C2 (stereo partly drawn) | – | – | – | – | – | – | – | – | – | Ki [19]: > 50000 nM

From ChEMBL document CHEMBL3091351, “The 3,7-diazabicyclo[3.3.1]nonane scaffold for subtype selective nicotinic acetylcholine receptor (nAChR) ligands. Part 1: the influence of different hydrogen bond acceptor systems on alkyl and (hetero)aryl substituents” (Bioorg Med Chem, 2013)
